Among the data in ChEMBL document CHEMBL1131291, “Rational design, synthesis, and X-ray structure of selective noncovalent thrombin inhibitors” (J Med Chem, 1998) are Ki values, retold here.

The target of experiment [1] is T1, Coagulation factor X (Homo sapiens, UniProt P00742). The experiment can be described thus: In vitro inhibition was measured against Human Coagulation factor X; […]. In short, it runs like this:
(§1)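 Factor Xa was used at 30 pM final, with Pefachrome Xa substrate, in phosphate buffer pH 7.4 with 100 mM NaCl and 0.1% BSA, at 25 °C. The enzyme-initiated reaction was followed as the 405 nm increase for 30 min. Inhibitor was diluted from a cremophor/ethanol solution. Ki came from weighted Dixon-plot regression; triplicate determinations.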

The next experiment deals with Prothrombin (Homo sapiens, UniProt P00734). The experiment can be described thus: In vitro inhibition was measured against Human Thrombin.
In experiment [2] the target is T2, Serine protease 1 (Bos taurus, UniProt P00760).
T2 sequence (P00760 whole entry): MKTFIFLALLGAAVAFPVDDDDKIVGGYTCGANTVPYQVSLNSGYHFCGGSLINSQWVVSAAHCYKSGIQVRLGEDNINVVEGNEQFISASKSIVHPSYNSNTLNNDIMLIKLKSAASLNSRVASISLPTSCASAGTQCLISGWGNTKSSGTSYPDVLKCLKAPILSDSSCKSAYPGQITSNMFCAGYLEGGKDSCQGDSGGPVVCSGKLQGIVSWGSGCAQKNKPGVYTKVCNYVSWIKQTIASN
The experiment can be described thus: In vitro inhibition was measured against […] bovine pancreatic trypsin. In short, it runs like this:
(§2)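 Trypsin at 260 pM final was run with Pefachrome TRY substrate in 100 mM sodium phosphate pH 7.4, 100 mM NaCl and 0.1% BSA, at 25 °C. Inhibitor was pre-mixed with substrate and the reaction started with enzyme. Absorbance at 405 nm (p-nitroaniline) was read over 30 min. Ki was fitted to the Dixon equation by weighted linear regression; triplicate, mean ± SD.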

The target of experiment [3] is T1, Coagulation factor X. The experiment can be described thus: In vitro inhibition was measured against Human Coagulation factor X. In short, it runs like this: as §1
In experiment [4] the target is T2, Serine protease 1. Kind of experiment: In vitro inhibition was measured against Bovine pancreatic trypsin. In short, it runs like this: as §2

T1 sequence (P00742 41-179 limits assumed): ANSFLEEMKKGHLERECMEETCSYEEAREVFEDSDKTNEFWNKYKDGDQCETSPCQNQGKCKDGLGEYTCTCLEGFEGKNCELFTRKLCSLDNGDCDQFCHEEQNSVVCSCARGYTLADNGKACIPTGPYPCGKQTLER
T1 sequence (P00742 235-488 limits assumed): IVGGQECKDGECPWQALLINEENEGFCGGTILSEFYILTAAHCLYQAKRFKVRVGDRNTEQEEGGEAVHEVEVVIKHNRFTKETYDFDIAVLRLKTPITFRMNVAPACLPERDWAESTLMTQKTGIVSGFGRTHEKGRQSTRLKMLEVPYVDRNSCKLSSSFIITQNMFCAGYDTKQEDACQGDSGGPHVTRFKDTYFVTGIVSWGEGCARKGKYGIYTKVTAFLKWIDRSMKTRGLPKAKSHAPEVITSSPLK

For orientation: Ki means the dissociation constant of the complex between target and ligand, obtained from inhibition or displacement. A high value points to weaker binding. On to `NC(N)=NCCCCNC(=O)[C@@H]1CS[C@H]2CC[C@@H](N)C(=O)N21.O=C(O)C(F)(F)F`, for which the results for the Ki entry at Coagulation factor X [1], at Prothrombin and on Serine protease 1 [2] were “Not Active”, 62.4 µM and 5.36 µM, respectively.

Take `NC(N)=NCCCCNC(=O)[C@@H]1CS[C@H]2CC[C@H](N)C(=O)N21.O=C(O)C(F)(F)F`: the Ki result at Coagulation factor X [1] is “Not Active”; at Prothrombin, 19.5 µM; on Serine protease 1 [2], 3.58 µM.

For `N=C(N)NCCCNC(=O)[C@@H]1CS[C@H]2CC[C@@H](NS(=O)(=O)Cc3ccccc3)C(=O)N21`, the Ki on Coagulation factor X [3] was 26 µM; at Serine protease 1 [2], 5.1 µM.

With `N=C(N)NCCCNC(=O)[C@@H]1CS[C@H]2CC[C@H](NS(=O)(=O)Cc3ccccc3)C(=O)N21`, the values for the Ki on Prothrombin, at Coagulation factor X [3] and on Serine protease 1 [2] were 0.111 µM, over 33.7 µM and 7.9 µM, respectively.

For the compound `N=C(N)NCCCNC(=O)[C@@H]1CS[C@H]2CC[C@@H](NS(=O)(=O)c3cccc4ccccc34)C(=O)N21`, the Ki worked out at 0.751 µM at Prothrombin, 6.78 µM at Coagulation factor X [3] and 3.4 µM on Serine protease 1 [2].

Regarding `N=C(N)NCCCNC(=O)[C@@H]1CS[C@H]2CC[C@H](NS(=O)(=O)c3cccc4ccccc34)C(=O)N21`, the Ki worked out at 19.6 µM at Serine protease 1 [4] and 17.8 µM at Coagulation factor X [3].

Turning to `NC(N)=NCCCNC(=O)[C@@H]1CS[C@H]2CC[C@H](N)C(=O)N21`, the Ki on Prothrombin is 5.1 µM; at Coagulation factor X [3], over 33.7 µM; on Serine protease 1 [2], 13.3 µM.

With `NC(N)=NCCCNC(=O)[C@@H]1CS[C@H]2CC[C@@H](N)C(=O)N21.O=C(O)C(F)(F)F`, the Ki result on Coagulation factor X [1] is “Not Active”; at Prothrombin, 10.3 µM; at Serine protease 1 [2], 25.1 µM.
